# Assay results: ChEMBL document CHEMBL2311431, “Synthesis and biological evaluation of some 5-arylidene-2-(1,3-thiazol-2-ylimino)-1,3-thiazolidin-4-ones as dual anti-inflammatory/antimicrobial agents” (Bioorg Med Chem, 2013)
# Legend:
# Mus musculus [1] = test: Acute toxicity in AKR mouse up to 0.5 mmol/kg, ip; format: organism-based; details: in vivo
# Mus musculus [2] = test: Antiinflammatory activity in AKR mouse assessed as inhibition of carrageenan-induced paw edema at 0.01 mmol/kg, ip measured after 3.5 hrs of carrageenan-challenge; format: functional
# How it was run: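 AKR mice of both sexes (pregnant females excluded), 6-10 per group, fasted during the experiment. Edema induced by intradermal 0.05 mL of 2% carrageenin into the right hind paw. Compound given at 0.01 mmol/kg ip, suspended in water with Tween-80, at the same time as carrageenin.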
# [3] = biological target: T1, Prostaglandin G/H synthase 1 (Ovis aries) (UniProt P05979); test: Inhibition of ovine COX1 assessed as inhibition of PGF2a production by enzyme immunoassay; set-up: concentration or dose not given beside the values; details: concentration not given here
# T1 sequence (whole entry): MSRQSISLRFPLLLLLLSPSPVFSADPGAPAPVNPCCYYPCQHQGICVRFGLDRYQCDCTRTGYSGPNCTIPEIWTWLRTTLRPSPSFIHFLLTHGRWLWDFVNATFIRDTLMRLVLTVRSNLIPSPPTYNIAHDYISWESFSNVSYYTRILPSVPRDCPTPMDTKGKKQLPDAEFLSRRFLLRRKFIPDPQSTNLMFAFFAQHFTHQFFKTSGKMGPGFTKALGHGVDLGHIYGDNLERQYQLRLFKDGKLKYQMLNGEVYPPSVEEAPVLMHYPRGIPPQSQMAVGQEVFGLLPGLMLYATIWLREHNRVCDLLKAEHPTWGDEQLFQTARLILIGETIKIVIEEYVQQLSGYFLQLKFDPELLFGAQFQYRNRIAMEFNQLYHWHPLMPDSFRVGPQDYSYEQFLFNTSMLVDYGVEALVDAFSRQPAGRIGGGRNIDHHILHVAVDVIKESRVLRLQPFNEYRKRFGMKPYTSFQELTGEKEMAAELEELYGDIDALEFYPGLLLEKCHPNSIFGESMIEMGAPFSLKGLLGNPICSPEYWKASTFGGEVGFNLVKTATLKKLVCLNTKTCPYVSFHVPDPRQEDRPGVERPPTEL
# How it was run: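 Ovine COX-1 from a commercial screening kit, tested with 0.1 µM arachidonic acid, which is below the saturating level. COX-derived PGH2 is reduced by SnCl2 to PGF2a, quantified by enzyme immunoassay with a broad prostaglandin antibody. At least triplicate.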
# [4] = Inhibition of soybean lipoxygenase assessed as inhibition of sodium linolate conversion to 13-hydroperoxylinoleic acid after 4 mins by spectrophotometry; set-up: species or system Glycine max; details: read-out: IC50
# Aspergillus niger [5] = test: Fungicidal activity against Aspergillus niger ATCC 6275 after 72 hrs by serial subcultivation method; format: functional; details: ATCC 6275, 72 h
# Aspergillus niger [6] = test: Antifungal activity against Aspergillus niger ATCC 6275 after 72 hrs by serial dilution technique; format: functional; details: ATCC 6275, 72 h
# How it was run: (§1)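 Serial dilution in malt broth; compounds from 1 mg/ml stocks in 5% DMSO; 72 h at 28 °C. MIC is the lowest concentration with no visible growth under a binocular microscope. Run in duplicate, repeated three times.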
# Aspergillus fumigatus [7] = test: Fungicidal activity against Aspergillus fumigatus after 72 hrs by serial subcultivation method; format: functional
# Aspergillus flavus [8] = test: Fungicidal activity against Aspergillus flavus ATCC 9643 after 72 hrs by serial subcultivation method; format: functional; details: ATCC 9643, 72 h
# Trichoderma viride [9] = test: Fungicidal activity against Trichoderma viride IAM 5061 after 72 hrs by serial subcultivation method; format: functional; details: IAM 5061, 72 h
# Penicillium ochrochloron [10] = test: Fungicidal activity against Penicillium ochrochloron ATCC 9112 after 72 hrs by serial subcultivation method; format: functional; details: ATCC 9112, 72 h
# Aspergillus flavus [11] = test: Antifungal activity against Aspergillus flavus ATCC 9643 after 72 hrs by serial dilution technique; format: functional; details: ATCC 9643, 72 h; how it was run: as §1
# Talaromyces funiculosus [12] = test: Fungicidal activity against Penicillium funiculosum ATCC 36839 after 72 hrs by serial subcultivation method; format: functional; details: ATCC 36839, 72 h
# Aspergillus fumigatus [13] = test: Antifungal activity against Aspergillus fumigatus after 72 hrs by serial dilution technique; format: functional; how it was run: as §1
# Trichoderma viride [14] = test: Antifungal activity against Trichoderma viride IAM 5061 after 72 hrs by serial dilution technique; format: functional; details: IAM 5061, 72 h; how it was run: as §1
# Penicillium ochrochloron [15] = test: Antifungal activity against Penicillium ochrochloron ATCC 9112 after 72 hrs by serial dilution technique; format: functional; details: ATCC 9112, 72 h; how it was run: as §1
# Talaromyces funiculosus [16] = test: Antifungal activity against Penicillium funiculosum ATCC 36839 after 72 hrs by serial dilution technique; format: functional; details: ATCC 36839, 72 h; how it was run: as §1
# Escherichia coli [17] = test: Bactericidal activity against Escherichia coli ATCC 35210 after 72 hrs by serial subcultivation method; format: functional; details: ATCC 35210, 72 h
# Pseudomonas aeruginosa [18] = test: Bactericidal activity against Pseudomonas aeruginosa ATCC 27853 after 72 hrs by serial subcultivation method; format: functional; details: ATCC 27853, 72 h
# Listeria monocytogenes [19] = test: Bactericidal activity against Listeria monocytogenes NCTC 7973 after 72 hrs by serial subcultivation method; format: functional; details: NCTC 7973, 72 h
# Bacillus cereus [20] = test: Bactericidal activity against Bacillus cereus clinical isolate after 72 hrs by serial subcultivation method; format: functional
# Micrococcus flavus [21] = test: Bactericidal activity against Micrococcus flavus ATCC 10240 after 72 hrs by serial subcultivation method; format: functional; details: ATCC 10240, 72 h
# Staphylococcus aureus [22] = test: Bactericidal activity against Staphylococcus aureus ATCC 6538 after 72 hrs by serial subcultivation method; format: functional; details: ATCC 6538, 72 h
# Escherichia coli [23] = test: Antibacterial activity against Escherichia coli ATCC 35210 after 24 hr by microdilution test; format: functional; details: ATCC 35210, 24 h
# How it was run: (§2)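 Broth microdilution in LB medium, about 1.0×10^4 cfu per well; compounds from 1 mg/ml stocks in 5% DMSO. Incubated 24 h. MIC is the lowest concentration with no visible growth under a binocular microscope. Run in duplicate, repeated three times.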
# Listeria monocytogenes [24] = test: Antibacterial activity against Listeria monocytogenes NCTC 7973 after 24 hr by microdilution test; format: functional; details: NCTC 7973, 24 h; how it was run: as §2
# Pseudomonas aeruginosa [25] = test: Antibacterial activity against Pseudomonas aeruginosa ATCC 27853 after 24 hr by microdilution test; format: functional; details: ATCC 27853, 24 h; how it was run: as §2
# Micrococcus flavus [26] = test: Antibacterial activity against Micrococcus flavus ATCC 10240 after 24 hr by microdilution test; format: functional; details: ATCC 10240, 24 h; how it was run: as §2
# Bacillus cereus [27] = test: Antibacterial activity against Bacillus cereus clinical isolate after 24 hr by microdilution test; format: functional; how it was run: as §2
# Staphylococcus aureus [28] = test: Antibacterial activity against Staphylococcus aureus ATCC 6538 after 24 hr by microdilution test; format: functional; details: ATCC 6538, 24 h; how it was run: as §2
SMILES,Activity (Mus musculus [1]),inhibition in vivo at 10 µmol/kg (Mus musculus [2]),inhibition [3],IC50 [4],MFC (Aspergillus niger [5]),MIC (Aspergillus niger [6]),MFC (Aspergillus fumigatus [7]),MFC (Aspergillus flavus [8]),MFC (Trichoderma viride [9]),MFC (Penicillium ochrochloron [10]),MIC (Aspergillus flavus [11]),MFC (Talaromyces funiculosus [12]),MIC (Aspergillus fumigatus [13]),MIC (Trichoderma viride [14]),MIC (Penicillium ochrochloron [15]),MIC (Talaromyces funiculosus [16]),MBC (Escherichia coli [17]),MBC (Pseudomonas aeruginosa [18]),MBC (Listeria monocytogenes [19]),MBC (Bacillus cereus [20]),also measured
Cc1cnc(/N=C2\NC(=O)/C(=C/c3ccc([N+](=O)[O-])cc3)S2)s1,Non-toxic,55.4%,68%,79 µM,31.5 µM,15.8 µM,31.5 µM,31.5 µM,31.5 µM,31.5 µM,15.8 µM,31.5 µM,15.8 µM,15.8 µM,15.8 µM,15.8 µM,232 µM,116 µM,29 µM,29 µM,MBC (Micrococcus flavus [21]): 29 µM; MBC (Staphylococcus aureus [22]): 232 µM; MIC (Escherichia coli [23]): 116 µM; MIC (Listeria monocytogenes [24]): 29 µM; MIC (Pseudomonas aeruginosa [25]): 29 µM; MIC (Micrococcus flavus [26]): 29 µM; MIC (Bacillus cereus [27]): 29 µM; MIC (Staphylococcus aureus [28]): 116 µM
COc1ccc(OC)c(/C=C2\S/C(=N/c3nccs3)NC2=O)c1,Non-toxic,26%,85%,52 µM,290 µM,232 µM,348 µM,348 µM,348 µM,116 µM,290 µM,58 µM,233 µM,58 µM,58 µM,7.3 µM,464 µM,406 µM,230 µM,348 µM,MBC (Micrococcus flavus [21]): 290 µM; MBC (Staphylococcus aureus [22]): 348 µM; MIC (Escherichia coli [23]): 406 µM; MIC (Listeria monocytogenes [24]): 58 µM; MIC (Pseudomonas aeruginosa [25]): 290 µM; MIC (Micrococcus flavus [26]): 232 µM; MIC (Bacillus cereus [27]): 232 µM; MIC (Staphylococcus aureus [28]): 232 µM
CN(C)c1ccc(/C=C2\S/C(=N/c3nccs3)NC2=O)cc1,Non-toxic,67.3%,50%,95 µM,15.2 µM,15.2 µM,15.2 µM,15.2 µM,15.2 µM,15.2 µM,15.2 µM,15.2 µM,15.2 µM,7.6 µM,7.6 µM,7.6 µM,15.2 µM,60.6 µM,60.6 µM,15.2 µM,MBC (Micrococcus flavus [21]): 15.2 µM; MBC (Staphylococcus aureus [22]): 60.6 µM; MIC (Escherichia coli [23]): 7.6 µM; MIC (Listeria monocytogenes [24]): 30.3 µM; MIC (Pseudomonas aeruginosa [25]): 30.3 µM; MIC (Micrococcus flavus [26]): 7.6 µM; MIC (Bacillus cereus [27]): 7.6 µM; MIC (Staphylococcus aureus [28]): 30.3 µM
